Measured values as given in ChEMBL document CHEMBL5096187, “Efficient Synthesis and Bioevaluation of Novel Dual Tubulin/Histone Deacetylase 3 Inhibitors as Potential Anticancer Agents” (J Med Chem, 2021).

Columns and labels:
B16-F10 = assay: Antiproliferative activity against mouse B16-F10 cells assessed as inhibition of cell viability measured for 48 hrs by microplate reader based MTT assay; type: functional; details: B16-F10, 48 h
How it was run: (§1)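 Cells grown in RPMI-1640 with 10% FBS and seeded at 5000 cells/well. After overnight attachment, compound was added in medium with 0.1% DMSO for 48 h at 37 °C. Read-out was MTT for HCT-116, B16-F10 and A549, and CCK-8 for Jurkat (0.5 mg/mL, 4 h), with absorbance at 570 nm. IC50 from nonlinear regression; at least three independent experiments.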

Tubulin (Sus scrofa) = Tubulin (Sus scrofa) (UniProt P02554+P02550); assay: Inhibition of pig brain tubulin polymerization at 10 uM measured after 20 mins by spectrometric method relative to control
Sequence of Tubulin (Sus scrofa) (P02550 whole entry, looked up): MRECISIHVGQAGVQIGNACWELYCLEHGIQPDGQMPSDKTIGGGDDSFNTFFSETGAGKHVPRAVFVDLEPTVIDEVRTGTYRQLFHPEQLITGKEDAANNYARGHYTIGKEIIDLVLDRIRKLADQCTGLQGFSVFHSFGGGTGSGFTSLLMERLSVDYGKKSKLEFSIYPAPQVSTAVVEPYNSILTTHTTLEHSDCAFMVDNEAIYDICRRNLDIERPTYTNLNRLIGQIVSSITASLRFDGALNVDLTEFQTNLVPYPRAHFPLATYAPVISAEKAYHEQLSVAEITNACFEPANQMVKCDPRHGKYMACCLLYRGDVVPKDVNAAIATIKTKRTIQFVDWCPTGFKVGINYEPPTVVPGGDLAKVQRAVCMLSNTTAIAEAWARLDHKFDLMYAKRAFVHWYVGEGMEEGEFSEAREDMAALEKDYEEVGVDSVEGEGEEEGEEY
Sequence of Tubulin (Sus scrofa) (P02554 whole entry, looked up): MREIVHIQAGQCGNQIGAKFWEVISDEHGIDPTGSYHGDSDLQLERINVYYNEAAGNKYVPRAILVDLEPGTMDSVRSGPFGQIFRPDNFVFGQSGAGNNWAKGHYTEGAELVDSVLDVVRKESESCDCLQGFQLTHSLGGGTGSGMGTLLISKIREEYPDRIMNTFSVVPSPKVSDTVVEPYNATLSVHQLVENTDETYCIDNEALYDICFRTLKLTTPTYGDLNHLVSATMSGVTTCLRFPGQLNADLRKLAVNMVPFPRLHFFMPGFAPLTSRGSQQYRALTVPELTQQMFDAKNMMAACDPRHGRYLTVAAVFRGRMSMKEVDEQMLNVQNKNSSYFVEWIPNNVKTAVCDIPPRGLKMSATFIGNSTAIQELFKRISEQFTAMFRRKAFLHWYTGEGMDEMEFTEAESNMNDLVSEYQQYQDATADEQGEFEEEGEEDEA
How it was run: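 Pig brain tubulin was purified by three assembly/disassembly cycles and then phosphocellulose chromatography. Compound at 10 μM in PEM buffer with 1 mM GTP and 5% glycerol at 37 °C. Polymerization followed at 340 nm; inhibition taken at 20 min versus vehicle control.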

Histone deacetylase 1 = Histone deacetylase 1 (Homo sapiens, UniProt Q13547); assay: Inhibition of full length recombinant human HDAC1 (1 to 482 residues) expressed in Baculovirus system using Ac-Leu-Gly-Lys (Ac)-AMC as substrate pretreated for 5 mins followed by substrate addition and measured after 30 mins
Sequence of Histone deacetylase 1 (Q13547 whole entry, the tested form may be a part): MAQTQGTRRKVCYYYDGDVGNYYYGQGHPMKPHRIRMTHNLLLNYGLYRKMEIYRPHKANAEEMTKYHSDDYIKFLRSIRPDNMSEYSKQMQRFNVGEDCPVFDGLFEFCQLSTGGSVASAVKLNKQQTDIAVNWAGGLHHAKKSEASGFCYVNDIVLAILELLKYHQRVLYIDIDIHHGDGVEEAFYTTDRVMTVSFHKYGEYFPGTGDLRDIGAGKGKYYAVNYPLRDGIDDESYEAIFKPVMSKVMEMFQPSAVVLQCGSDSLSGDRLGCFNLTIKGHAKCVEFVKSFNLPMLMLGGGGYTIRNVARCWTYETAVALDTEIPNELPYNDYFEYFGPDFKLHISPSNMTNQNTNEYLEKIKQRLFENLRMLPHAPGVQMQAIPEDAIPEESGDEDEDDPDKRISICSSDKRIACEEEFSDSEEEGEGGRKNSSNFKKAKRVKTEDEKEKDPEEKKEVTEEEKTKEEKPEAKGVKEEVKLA

[1] = target: T1, Protein deacetylase HDAC6 (Homo sapiens) (UniProt Q9UBN7); assay: Inhibition of recombinant HDAC6 (unknown origin) at 1 uM relative to control
T1 sequence (whole entry): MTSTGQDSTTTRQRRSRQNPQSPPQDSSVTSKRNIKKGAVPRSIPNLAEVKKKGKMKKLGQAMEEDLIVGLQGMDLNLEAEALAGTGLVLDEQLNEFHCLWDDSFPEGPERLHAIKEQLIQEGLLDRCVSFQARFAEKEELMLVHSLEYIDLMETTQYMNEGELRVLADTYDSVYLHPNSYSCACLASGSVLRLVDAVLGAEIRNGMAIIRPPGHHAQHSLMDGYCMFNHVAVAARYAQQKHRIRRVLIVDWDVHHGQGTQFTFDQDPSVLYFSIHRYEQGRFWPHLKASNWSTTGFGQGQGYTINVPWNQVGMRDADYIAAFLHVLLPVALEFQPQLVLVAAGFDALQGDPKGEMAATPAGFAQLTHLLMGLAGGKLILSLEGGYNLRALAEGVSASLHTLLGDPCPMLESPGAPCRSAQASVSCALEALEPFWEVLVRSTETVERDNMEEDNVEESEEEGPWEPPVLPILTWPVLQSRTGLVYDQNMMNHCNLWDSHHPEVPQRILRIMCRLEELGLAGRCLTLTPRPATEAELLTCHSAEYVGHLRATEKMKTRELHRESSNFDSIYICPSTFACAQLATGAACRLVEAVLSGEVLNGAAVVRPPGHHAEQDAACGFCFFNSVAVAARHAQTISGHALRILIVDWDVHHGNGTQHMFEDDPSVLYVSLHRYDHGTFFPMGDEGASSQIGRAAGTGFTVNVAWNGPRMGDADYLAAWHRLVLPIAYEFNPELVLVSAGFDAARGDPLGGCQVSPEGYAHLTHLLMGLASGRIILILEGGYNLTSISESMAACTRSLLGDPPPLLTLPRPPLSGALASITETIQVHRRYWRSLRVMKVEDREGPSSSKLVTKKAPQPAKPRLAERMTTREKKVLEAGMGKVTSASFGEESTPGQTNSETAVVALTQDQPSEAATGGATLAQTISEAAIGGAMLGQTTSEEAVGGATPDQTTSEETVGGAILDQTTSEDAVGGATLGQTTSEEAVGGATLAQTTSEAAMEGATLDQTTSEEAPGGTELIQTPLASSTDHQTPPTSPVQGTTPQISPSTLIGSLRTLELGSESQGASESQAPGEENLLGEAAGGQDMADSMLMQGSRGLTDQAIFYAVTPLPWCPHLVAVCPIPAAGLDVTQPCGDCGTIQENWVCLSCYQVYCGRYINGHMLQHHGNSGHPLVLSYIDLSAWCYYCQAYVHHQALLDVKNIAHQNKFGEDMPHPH
How it was run: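 Single-point test at 1 μM against recombinant HDAC6 (15 ng/well) in 25 mM Tris pH 8.0, 1 mM MgCl₂, 0.1 mg/mL BSA, 137 mM NaCl, 2.7 mM KCl. Compound preincubated 5 min at room temperature, then Ac-Leu-Gly-Lys(Ac)-AMC 10 μM, 30 min at 37 °C. Trypsin/TSA developer 30 min. Fluorescence read at ex 350−360/em 450−460 nm.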

[2] = Antiproliferative activity against human YCC-11 cells assessed as inhibition of cell viability; type: functional, cell-based
Jurkat = assay: Antiproliferative activity against human Jurkat cells assessed as inhibition of cell viability measured for 48 hrs by microplate reader based CCK-8 assay; type: functional
[3] = Antiproliferative activity against human YCC3/7 cells assessed as inhibition of cell viability; type: functional, cell-based
Histone deacetylase 8 = target: T2, Histone deacetylase 8 (Homo sapiens, UniProt Q9BY41); assay: Inhibition of full length C-terminal his-tagged human recombinant HDAC8 ([…]) expressed in baculovirus in Sf9 insect cells using Ac-Leu-Gly-Lys (Tfa)-AMC as substrate pretreated for 5 mins followed by substrate addition and measured after 30 mins
T2 sequence (Q9BY41 whole entry): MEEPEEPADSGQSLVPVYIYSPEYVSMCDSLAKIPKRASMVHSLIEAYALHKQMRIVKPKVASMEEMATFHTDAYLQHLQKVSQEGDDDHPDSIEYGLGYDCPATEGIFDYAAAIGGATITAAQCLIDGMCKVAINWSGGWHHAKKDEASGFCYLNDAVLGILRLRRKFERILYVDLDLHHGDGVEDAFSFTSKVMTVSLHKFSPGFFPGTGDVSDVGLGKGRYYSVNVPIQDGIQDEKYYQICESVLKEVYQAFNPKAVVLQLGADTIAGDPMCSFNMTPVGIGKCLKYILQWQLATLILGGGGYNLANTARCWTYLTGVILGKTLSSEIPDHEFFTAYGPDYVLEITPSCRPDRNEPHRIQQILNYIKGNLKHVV

A549 = assay: Antiproliferative activity against human A549 cells assessed as inhibition of cell viability measured for 48 hrs by microplate reader based CCK-8 assay; type: functional; details: A549, 48 h
Histone deacetylase 3 = Histone deacetylase 3 (Homo sapiens, UniProt O15379); assay: Inhibition of recombinant HDAC3 (unknown origin) using Ac-Leu-Gly-Lys (Ac)-AMC as substrate pretreated for 5 mins followed by substrate addition and measured after 30 mins
Sequence of Histone deacetylase 3 (O15379 whole entry, the tested form may be a part): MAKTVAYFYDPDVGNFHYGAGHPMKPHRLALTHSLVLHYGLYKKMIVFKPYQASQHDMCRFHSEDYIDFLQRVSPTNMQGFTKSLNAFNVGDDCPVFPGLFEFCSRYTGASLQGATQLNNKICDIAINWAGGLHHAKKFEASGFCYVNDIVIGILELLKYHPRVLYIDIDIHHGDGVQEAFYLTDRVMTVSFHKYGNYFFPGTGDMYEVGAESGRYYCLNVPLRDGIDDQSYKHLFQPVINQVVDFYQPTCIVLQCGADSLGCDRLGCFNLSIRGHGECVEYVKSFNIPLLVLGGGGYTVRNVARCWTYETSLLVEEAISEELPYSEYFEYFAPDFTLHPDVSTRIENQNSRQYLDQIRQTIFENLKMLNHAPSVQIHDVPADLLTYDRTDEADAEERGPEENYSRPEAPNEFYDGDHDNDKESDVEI

[4] = target: T3, Protein deacetylase HDAC6 (Homo sapiens, UniProt Q9UBN7); assay: Inhibition of full length N-terminal GST-tagged human recombinant HDAC6 (1 to 1215 residues) expressed in Baculovirus infected Sf9 cells using Ac-Leu-Gly-Lys (Ac)-AMC as substrate pretreated for 5 mins followed by substrate addition and measured after 30 mins
T3 sequence (Q9UBN7 whole entry): T1 sequence (whole entry)
How it was run: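 HDAC6 at 15 ng/well in Tris buffer pH 8.0 with MgCl2, BSA, NaCl and KCl. Ten 3-fold dilutions preincubated 5 min at room temperature, then 10 μM Ac-Leu-Gly-Lys(Ac)-AMC for 30 min at 37 °C. IC50 by normalized dose–response nonlinear fit; performed at least three times.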

HCT-116 = assay: Antiproliferative activity against human HCT-116 cells assessed as inhibition of cell viability measured for 48 hrs by microplate reader based MTT assay; type: functional; details: HCT-116, 48 h; how it was run: as §1
Histone deacetylase 7 = target: T4, Histone deacetylase 7 (Homo sapiens, UniProt Q8WUI4); assay: Inhibition of full length N-terminal GST-tagged human recombinant HDAC7 (501 to 952 residues) expressed in Baculovirus system using Ac-Leu-Gly-Lys (Ac)-AMC as substrate pretreated for 5 mins followed by substrate addition and measured after 30 mins
T4 sequence (Q8WUI4 whole entry): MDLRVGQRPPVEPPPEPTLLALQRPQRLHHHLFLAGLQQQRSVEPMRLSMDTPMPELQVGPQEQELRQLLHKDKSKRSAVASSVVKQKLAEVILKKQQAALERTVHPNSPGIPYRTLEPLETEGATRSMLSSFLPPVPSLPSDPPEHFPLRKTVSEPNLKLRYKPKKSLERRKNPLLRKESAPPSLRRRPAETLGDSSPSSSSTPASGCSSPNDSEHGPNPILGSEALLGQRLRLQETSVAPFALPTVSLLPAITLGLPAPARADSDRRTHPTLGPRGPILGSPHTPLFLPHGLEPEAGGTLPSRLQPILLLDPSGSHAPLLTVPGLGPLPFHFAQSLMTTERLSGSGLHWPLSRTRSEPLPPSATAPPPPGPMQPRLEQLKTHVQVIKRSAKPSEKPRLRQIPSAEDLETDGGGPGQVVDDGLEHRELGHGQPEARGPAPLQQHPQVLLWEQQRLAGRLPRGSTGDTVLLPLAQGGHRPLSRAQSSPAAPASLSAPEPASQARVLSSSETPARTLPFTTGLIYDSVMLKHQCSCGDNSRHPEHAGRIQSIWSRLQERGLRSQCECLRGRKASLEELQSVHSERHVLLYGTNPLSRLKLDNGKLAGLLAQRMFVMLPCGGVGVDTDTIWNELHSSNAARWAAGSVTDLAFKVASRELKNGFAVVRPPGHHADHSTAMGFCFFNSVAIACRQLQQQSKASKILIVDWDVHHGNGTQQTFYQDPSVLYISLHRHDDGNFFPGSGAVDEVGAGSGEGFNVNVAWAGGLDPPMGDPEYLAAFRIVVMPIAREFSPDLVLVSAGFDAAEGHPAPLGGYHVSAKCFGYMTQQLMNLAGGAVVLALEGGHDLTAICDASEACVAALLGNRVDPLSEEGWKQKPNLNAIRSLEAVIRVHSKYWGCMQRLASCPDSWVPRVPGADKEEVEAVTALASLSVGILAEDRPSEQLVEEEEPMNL

Row | Compound | IC50 (B16-F10) [µM] | inhibition (Tubulin (Sus scrofa)) [%] | IC50 (Histone deacetylase 1) [µM] | inhibition [1] [%] | IC50 [2] [nM] | IC50 (Jurkat) [nM] | IC50 [3] [µM] | IC50 (Histone deacetylase 8) [nM] | IC50 (A549) [nM] | IC50 (Histone deacetylase 3) [µM] | IC50 [4] [nM] | IC50 (HCT-116) [nM] | IC50 (Histone deacetylase 7) [µM]
1 | COc1cc(C(=O)c2csc(-c3ccc(OCCCC(=O)NO)cc3)n2)cc(OC)c1OC | 3.83 | 39 | 6.27 | > 50 | 920 | 530 | 1.28 | 8840 | 1930 | 9.56 | 1150 | 100 | 
2 | COc1cc(C(=O)c2csc(-c3ccc(NC(=O)/C=C/C(=O)Nc4ccccc4N)cc3)n2)cc(OC)c1OC | 3.95 | 67 | 14.4 |  |  | 260 |  | 800 | 2980 | 3.96 | 30200 | 870 | 43
3 | COc1cc(C(=O)c2csc(-c3ccc(/C=C/C(=O)NO)cc3)n2)cc(OC)c1OC | 1.38 | 47 | 8.49 | > 50 | 4090 | 20 | 6.14 | 2710 | 750 | 19.1 | 1590 | 100 | 
